Active and inactive are the calls of the source.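 Rule for the calls: active = calcium signal ratio cut to more than 3 SD under the fully stimulated control mean yet still positive, in both repeats and the primary screen; inactive = the rest.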
Molecular target: Short transient receptor potential channel 4 (Mus musculus) (UniProt Q9QUQ5)
Experiment: blockers of DAMGO-evoked TRPC4 calcium flux – cell-based, second round, Fluo4, HEK293 TRPC4beta/mu-opioid, 1 µM, confirmation (AID 2637)
Conditions: at 1 µM
Procedure, shortened: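 test system = HEK293 stable line co-expressing TRPC4beta and mu-opioid receptor | schedule = dye loading 45 min room temperature, compound pre-incubation 110 s | controls = DAMGO ECmax control wells and wells without test compound | reagent = DAMGO, submaximal then ECmax | signal = kinetic Fluo4 Ca2+ fluorescence reading | replication = duplicates | compound = 1 µM single point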

Chain of Short transient receptor potential channel 4 (Mus musculus) (Q9QUQ5 whole entry, looked up): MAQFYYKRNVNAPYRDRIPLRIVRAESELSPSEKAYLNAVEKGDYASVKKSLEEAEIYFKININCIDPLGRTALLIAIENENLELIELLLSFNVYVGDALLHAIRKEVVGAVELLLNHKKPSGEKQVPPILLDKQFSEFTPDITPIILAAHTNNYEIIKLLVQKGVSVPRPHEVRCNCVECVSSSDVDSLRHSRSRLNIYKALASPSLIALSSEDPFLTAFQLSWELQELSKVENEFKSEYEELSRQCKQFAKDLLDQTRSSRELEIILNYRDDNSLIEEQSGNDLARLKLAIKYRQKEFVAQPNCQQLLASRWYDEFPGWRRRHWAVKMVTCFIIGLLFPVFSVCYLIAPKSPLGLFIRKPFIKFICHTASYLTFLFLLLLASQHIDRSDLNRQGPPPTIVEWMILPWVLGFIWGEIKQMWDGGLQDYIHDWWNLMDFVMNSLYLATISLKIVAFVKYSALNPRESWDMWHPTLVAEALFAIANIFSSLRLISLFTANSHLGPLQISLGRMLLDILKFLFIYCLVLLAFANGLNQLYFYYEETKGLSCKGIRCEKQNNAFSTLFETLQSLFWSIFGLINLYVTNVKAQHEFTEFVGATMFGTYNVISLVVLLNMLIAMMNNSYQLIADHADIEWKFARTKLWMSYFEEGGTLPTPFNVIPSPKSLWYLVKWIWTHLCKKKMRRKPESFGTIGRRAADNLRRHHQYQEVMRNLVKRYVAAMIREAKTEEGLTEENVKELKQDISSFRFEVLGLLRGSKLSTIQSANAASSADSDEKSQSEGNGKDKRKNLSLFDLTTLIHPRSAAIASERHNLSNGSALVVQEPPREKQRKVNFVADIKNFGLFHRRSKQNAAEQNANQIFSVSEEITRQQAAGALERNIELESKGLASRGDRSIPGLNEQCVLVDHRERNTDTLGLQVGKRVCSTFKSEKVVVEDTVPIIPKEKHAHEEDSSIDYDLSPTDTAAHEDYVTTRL

outcome, inactive:
CC(C)c1ccc(NC(=S)N(C)CCc2ccccn2)cc1, CCN1CCN(c2ccc(S(=O)(=O)N3CCCCC3)cc2NC(=O)COc2ccccc2)CC1, COC(=O)c1ccccc1N=Nc1c(N)[nH][nH]c1=O, CCc1nc(NCCc2ccccn2)c2nnn(Cc3ccccc3F)c2n1, COC(=O)c1ccc(N2CCN(C)CC2)c(NC(=O)COc2ccccc2)c1, CCC1(c2ccc(F)cc2)NC(=O)N(CC(=O)c2cc(C)n(C3CC3)c2C)C1=O (stereo not given), CCOC(=O)C1(CC2CCCCO2)CCN(Cc2c(C)cc(C)cc2-n2cccn2)CC1 (stereo not given), Cc1ccc(Cl)cc1NC(=O)CNCC(c1ccccc1)N(C)C (stereo not given), CCOC(=O)C1(CCOc2ccccc2)CCN(Cc2ccc3c(c2)OCCO3)CC1, CCOc1ccccc1CN1CCNC(=O)C1CC(=O)N(C)CCc1ccccn1 (stereo not given), CN(CCc1ccccn1)C(=O)CC1C(=O)NCCN1Cc1ccccc1C(F)(F)F (stereo not given), Cc1ccc(C)c(OCCCCCn2ccnc2)c1, O=C(C1CCCN(Cc2ccccc2F)C1)N1CCc2ccccc2C1 (stereo not given), CCOC(=O)C1(CCCc2ccccc2)CCN(Cc2cn(CC)nc2C)CC1, NCCSc1c(-c2ccc(Cl)cc2)[nH]c2ccccc12, CN(C)CCCN(C(=O)c1ccc(C(=O)c2ccccc2)cc1)c1nc2ccc(F)cc2s1, COc1ccc(-c2nn(-c3ccccc3)cc2CNCc2cccnc2)c(F)c1, Cc1cc(Br)ccc1OCCn1ccnc1, C=CCn1c(CCNC(=O)C(C)(C)C)nc2ccccc21, Cc1cc(Cl)cc(C)c1OCCCCn1ccnc1, Cc1sc2nc(CSc3ccccc3)nc(NCCN(C)C)c2c1C, CCN1CCN(c2c(S(=O)(=O)c3ccc(C)c(C)c3)cnc3ccc(F)cc23)CC1, Cc1ccc(C)c(OCCCCn2ccnc2)c1, Cc1ccccc1NC(=S)NCCc1ccccn1, CN(C)C(CNC(=O)Cc1cccc(C(F)(F)F)c1)c1ccco1 (stereo not given), CCOc1ccccc1CN1CCNC(=O)C1CC(=O)NCCc1ccccn1 (stereo not given), CCOc1ccc2ncc(C(=O)c3ccc(OC)cc3)c(N3CCN(CC)CC3)c2c1, Cc1cc(NC(=O)CN2CCc3ccccc3C2)nc2c1c(=O)oc1ccccc12, Cc1ccccc1C(=O)NNC(=S)NC(=O)c1ccccc1, CCOC(=O)C1CCCN(C(c2ccccn2)c2c(C)[nH]c3ccccc23)C1 (stereo not given), COc1cc(/C=C/C(=O)c2ccc3c(c2)OCO3)cc(Cl)c1O, CN(C)C(CNC(=O)/C=C/c1cccc(Cl)c1)c1ccccc1 (stereo not given), COc1ccc(C(=O)NC(=S)NNC(=O)c2c(-c3ccccc3)noc2C)cc1, O=S(=O)(c1ccc(Cl)cc1)N1CCN2CCCC2C1 (stereo not given), Cc1ccc(-n2cc(CNCC3CC(=O)N(C4CC4)C3)c(-c3cccc(C)c3)n2)cc1 (stereo not given), CCCCCSc1nnc2c(n1)OC(c1cccn1C)N(C(C)=O)c1ccccc1-2 (stereo not given), CCCCC(c1nnnn1CC1CCCO1)N1CCN(c2nc3ccccc3s2)CC1 (stereo not given), CCN(CCCNS(=O)(=O)c1cc(-c2cc(C)no2)ccc1C)Cc1ccccc1, COc1ccc(-c2nc(CN3CCC(C(=O)NC4CCCC4)CC3)c(C)o2)cc1OC, CCN(CC)CCSc1nc2ccc(OC)cc2[nH]1
